Test results taken from ChEMBL document CHEMBL1145812, “Synthesis and biological evaluation of 18-methoxycoronaridine congeners. Potential antiaddiction agents” (J Med Chem, 2003).

How the values were obtained:
[1] = target: Mu-type opioid receptor (Cavia porcellus) (UniProt P97266); assay: Inhibition of [3H]DAMGO binding to Opioid receptor mu 1 from guinea pig brain membranes; design: concentration or dose not given beside the values; details: concentration not given here
How it was run: (§1)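 Guinea pig brain membranes (0.5 mg protein/sample) were incubated at 25 °C in 50 mM Tris-HCl, pH 7.5, with receptor-specific radioligand and compound at 1 µM. Nonspecific binding was defined with 10 µM naloxone. Values are the mean ± SE of three separate experiments, each run in triplicate.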

[2] = target: T1, Neuronal acetylcholine receptor; alpha3/beta4 (Homo sapiens, UniProt P30926+P32297); assay: Recovery from Ach evoked currents at Nicotinic acetylcholine receptor alpha3-beta4 at 18 uM concentration; assay type: functional
How it was run: (§2)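 HEK293 cells transiently co-transfected with nAChR α3 and β4 cDNAs plus EGFP; EGFP-positive cells recorded 12–36 h later by whole-cell voltage clamp at -70 mV. Pipette: CsCl/CsF/HEPES/EGTA, pH 7.2; bath: NaCl/KCl/HEPES/glucose, pH 7.3. Each compound was co-applied at 20 µM (one at 18 µM) with 1 mM ACh. Reported: percent inhibition, rate of inhibition and percent recovery, as mean ± SEM.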

[3] = target: T1, Neuronal acetylcholine receptor; alpha3/beta4; assay: Inhibition of Ach evoked currents at Nicotinic acetylcholine receptor alpha3-beta4 by 18 uM concentration; assay type: functional; how it was run: as §2
[4] = Relative inhibition index (RI) was determined as the % recovery / (rate of inhibition) and is expressed relative to Compound 3; assay type: functional
How it was run: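 Read from the same α3β4 whole-cell ACh (1 mM) co-application recordings. The index is percent recovery divided by rate of inhibition, normalised to the parent reference ligand. Values below 1.0 mean lower Ki; values above 1.0 mean higher Ki.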

[5] = target: Kappa-type opioid receptor (Cavia porcellus) (UniProt P41144); assay: Inhibition of [3H]U-69593 binding to Opioid receptor kappa 1 from guinea pig brain membranes; design: concentration or dose not given beside the values; details: concentration not given here; how it was run: as §1
[6] = target: T1, Neuronal acetylcholine receptor; alpha3/beta4; assay: Rate of inhibition of Ach evoked currents at Nicotinic acetylcholine receptor alpha3-beta4 by 18 uM concentration; assay type: functional; how it was run: as §2
[7] = target: T1, Neuronal acetylcholine receptor; alpha3/beta4; assay: Binding affinity towards Nicotinic acetylcholine receptor alpha3-beta4 determined from kinetic measures of koff/kon; assay type: protein-complex assay
How it was run: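 Ki was estimated as koff/kon from α3β4 whole-cell recordings with drug at 20 µM co-applied with 1 mM ACh. koff was taken from the rate of recovery and kon from the rate of inhibition.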

Mu-type opioid receptor = Mu-type opioid receptor (Cavia porcellus, UniProt P97266); assay: Binding affinity was determined against Opioid receptor mu 1 from guinea pig brain membranes
[8] = target: T1, Neuronal acetylcholine receptor; alpha3/beta4; assay: Recovery from Ach evoked currents at Nicotinic acetylcholine receptor alpha3-beta4 at 20 uM concentration; assay type: functional; how it was run: as §2
[9] = target: Kappa-type opioid receptor (Cavia porcellus, UniProt P41144); assay: Binding affinity was determined against Opioid receptor kappa 1 from guinea pig brain membranes
[10] = target: T1, Neuronal acetylcholine receptor; alpha3/beta4; assay: Inhibition of Ach evoked currents at Nicotinic acetylcholine receptor alpha3-beta4 by 20 uM concentration; assay type: functional; how it was run: as §2
[11] = target: T1, Neuronal acetylcholine receptor; alpha3/beta4; assay: Rate of inhibition of Ach evoked currents at Nicotinic acetylcholine receptor alpha3-beta4 by 20 uM concentration; assay type: functional; how it was run: as §2
[12] = target: T1, Neuronal acetylcholine receptor; alpha3/beta4; assay: Rate of inhibition of Ach evoked currents at alpha3-beta4 nicotinic acetylcholine receptor by 20 uM concentration; assay type: functional; how it was run: as §2
[13] = target: T1, Neuronal acetylcholine receptor; alpha3/beta4; assay: Recovery from Ach evoked currents at alpha3-beta4 nicotinic acetylcholine receptor at 20 uM concentration; assay type: functional; how it was run: as §2
[14] = target: T1, Neuronal acetylcholine receptor; alpha3/beta4; assay: Inhibition of Ach evoked currents at alpha3-beta4 nicotinic acetylcholine receptor by 20 uM concentration; assay type: functional; how it was run: as §2
[15] = target: T1, Neuronal acetylcholine receptor; alpha3/beta4; assay: Recovery from Ach evoked currents at alpha3-beta4 nicotinic acetylcholine receptor at 20 uM; assay type: functional; how it was run: as §2
[16] = target: Mu-type opioid receptor (Cavia porcellus) (UniProt P97266); assay: Inhibitory activity was determined against Opioid receptor mu 1 from guinea pig brain membranes at 1 uM concentration, using 0.25 nM of [3H]DAMGO radioligand; details: Membrane; how it was run: as §1

Chain of Kappa-type opioid receptor (Cavia porcellus) (P41144 whole entry): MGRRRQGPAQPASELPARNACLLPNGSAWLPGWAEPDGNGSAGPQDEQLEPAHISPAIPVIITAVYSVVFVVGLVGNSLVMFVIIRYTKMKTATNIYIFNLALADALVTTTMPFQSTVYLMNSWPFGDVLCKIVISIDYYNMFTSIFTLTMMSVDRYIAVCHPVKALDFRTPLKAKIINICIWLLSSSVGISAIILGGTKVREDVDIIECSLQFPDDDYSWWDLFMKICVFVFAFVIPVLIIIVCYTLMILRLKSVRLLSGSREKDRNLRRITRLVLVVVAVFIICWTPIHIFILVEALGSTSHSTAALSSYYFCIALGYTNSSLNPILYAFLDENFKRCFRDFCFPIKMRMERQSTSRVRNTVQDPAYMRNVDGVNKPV
Chain of Mu-type opioid receptor (Cavia porcellus) (P97266 whole entry): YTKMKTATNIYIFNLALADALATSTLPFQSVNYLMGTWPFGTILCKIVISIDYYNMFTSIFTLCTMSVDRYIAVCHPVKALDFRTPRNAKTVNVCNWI
Chain of Kappa-type opioid receptor (P41144 whole entry): as the sequence (P41144 whole entry) above
T1 sequence (P30926 whole entry): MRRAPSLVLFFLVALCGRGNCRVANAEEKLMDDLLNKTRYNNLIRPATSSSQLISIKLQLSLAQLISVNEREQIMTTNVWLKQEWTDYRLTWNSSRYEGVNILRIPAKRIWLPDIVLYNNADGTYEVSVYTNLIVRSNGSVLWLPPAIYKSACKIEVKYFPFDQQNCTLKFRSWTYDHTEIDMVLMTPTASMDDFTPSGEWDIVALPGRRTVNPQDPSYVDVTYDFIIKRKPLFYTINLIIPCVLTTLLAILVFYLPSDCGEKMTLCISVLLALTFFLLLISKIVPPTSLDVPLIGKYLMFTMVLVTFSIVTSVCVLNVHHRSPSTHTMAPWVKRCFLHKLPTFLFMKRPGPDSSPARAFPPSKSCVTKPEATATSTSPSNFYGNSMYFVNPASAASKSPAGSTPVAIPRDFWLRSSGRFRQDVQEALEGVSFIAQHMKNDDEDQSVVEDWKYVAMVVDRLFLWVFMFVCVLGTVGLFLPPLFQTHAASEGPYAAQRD
T1 sequence (P32297 whole entry): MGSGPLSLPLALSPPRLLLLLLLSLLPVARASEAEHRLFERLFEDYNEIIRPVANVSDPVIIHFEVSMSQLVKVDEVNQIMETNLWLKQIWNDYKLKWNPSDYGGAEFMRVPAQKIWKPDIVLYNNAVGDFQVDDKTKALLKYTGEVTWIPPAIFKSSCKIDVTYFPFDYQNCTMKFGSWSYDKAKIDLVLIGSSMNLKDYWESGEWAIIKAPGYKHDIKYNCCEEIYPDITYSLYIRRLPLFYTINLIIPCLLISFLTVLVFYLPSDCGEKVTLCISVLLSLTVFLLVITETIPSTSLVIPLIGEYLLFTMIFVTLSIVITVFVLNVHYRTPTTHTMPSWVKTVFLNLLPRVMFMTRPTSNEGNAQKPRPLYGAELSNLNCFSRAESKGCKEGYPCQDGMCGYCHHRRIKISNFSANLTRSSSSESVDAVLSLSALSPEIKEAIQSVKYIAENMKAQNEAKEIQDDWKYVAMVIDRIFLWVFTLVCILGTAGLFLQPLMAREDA
Chain of Mu-type opioid receptor (P97266 whole entry): as the sequence (P97266 whole entry) above

Structure (SMILES)	inhibition [1]	RI [4]	inhibition [5]	Rate of inhibition [12]	inhibition [14]	Recovery [15]	also measured
COC(=O)[C@@]12CC3C[C@H](CCO)[C@@H]1N(CCc1c2[nH]c2ccccc12)C3	15%	5.4	4%				Recovery [2]: 73%; inhibition [3]: 98%; Rate of inhibition [6]: 6.5 s⁻¹
COCC[C@H]1CC2CN3CCc4c([nH]c5ccccc45)[C@](C(=O)OC)(C2)[C@H]13 [18-METHOXYCORONARIDINE]	50%	1	20%				Ki [7]: 700 nM; Ki (Mu-type opioid receptor): 1100 nM; Recovery [8]: 12%; Ki [9]: 5100 nM; inhibition [10]: 98%; Rate of inhibition [11]: 5.5 s⁻¹
COCC[C@H]1CC2CN3CCc4c([nH]c5ccccc45)[C@](C(=O)NCCN(C)C)(C2)[C@H]13	4%	3.9	11%	9.5 s⁻¹	93%		Recovery [13]: 81%
COCCNC(=O)[C@@]12CC3C[C@H](CCOC)[C@@H]1N(CCc1c2[nH]c2ccccc12)C3	10%	2.3	6%	9.2 s⁻¹	96%		Recovery [13]: 46%
CNCC[C@H]1CC2CN3CCc4c([nH]c5ccccc45)[C@](C(=O)OC)(C2)[C@H]13	24%	1.1	7%	8.5 s⁻¹	98%	21%	
COCC[C@H]1CC2CN3CCc4c([nH]c5ccccc45)[C@](C(=O)OCCO)(C2)[C@H]13	8%	1.2	8%	7.6 s⁻¹	97%	20%	
COCC[C@H]1CC2CN3CCc4c([nH]c5ccccc45)[C@](C(=O)OCCN(C)C)(C2)[C@H]13	16%	0.7	78%	10.3 s⁻¹	98%	16%	Ki [9]: 188 nM
COCC[C@H]1CC2CN3CCc4c([nH]c5ccccc45)[C@](C(=O)O)(C2)[C@H]13		2.4	7%	5.1 s⁻¹	59%	27%	inhibition [16]: 11%
COCC[C@H]1CC2CN3CCc4c([nH]c5ccccc45)[C@](C(=O)OCCNC(C)=O)(C2)[C@H]13	0%	3.1	3%	6.7 s⁻¹	95%	45%	
COCCC1C2CN3CCc4c([nH]c5ccccc45)[C@](C(=O)OC)(C2)[C@H]13 (some centres undefined)	18%	1.6	10%	4.1 s⁻¹	94%	14%	
COC(=O)[C@@]12CC3C[C@H](CCN(C)C)[C@@H]1N(CCc1c2[nH]c2ccccc12)C3	15%	0.9	11%	8 s⁻¹	99%	16%	
COC(=O)[C@@]12CC3C[C@H](CCOCc4ccccc4)[C@@H]1N(CCc1c2[nH]c2ccccc12)C3			6%				Recovery [8]: 0%; inhibition [16]: 12%; inhibition [10]: 64%; Rate of inhibition [11]: 2.2 s⁻¹
COCC[C@H]1CC2CN3CCc4c([nH]c5ccccc45)[C@](C(=O)NCCCCCCNC(=O)CCCC[C@@H]4SCC5NC(=O)NC54)(C2)C13 (some centres undefined)	19%		9%				
COCC[C@H]1CC2CN3CCc4c([nH]c5ccccc45)[C@](C(=O)NCCO)(C2)[C@H]13	7%	4.7	9%	7.9 s⁻¹	85%	80%	
COCCOC(=O)[C@@]12CC3C[C@H](CCOC)[C@@H]1N(CCc1c2[nH]c2ccccc12)C3	5%	0.6	24%	6 s⁻¹	99%	8%	
